Results reported in ChEMBL document CHEMBL4152216, “Syntheses and anti-pancreatic cancer activities of rakicidin A analogues” (Eur J Med Chem, 2018).

Key:
PANC-1 [1] = test: Cytotoxicity against human PANC1 cells after 72 hrs under hypoxic condition by MTT assay; format: functional, cell-based; conditions: PANC-1, 72 h
Summary of the method: (§1)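 PANC-1, PATU8988T and ASPC-1 cells were grown in DMEM with 10% FBS at 37 °C and 5% CO2, then seeded at 4000 cells/well. Compounds were added at various concentrations after 6 h. Normoxic plates stayed at 37 °C, 5% CO2. Hypoxic plates went into a chamber purged 10 min with 5% CO2/1% O2/94% N2, sealed, at 37 °C. After 72 h, MTT was added for 4 h, formazan dissolved in DMSO and read at 570 nm. IC50 is the mean ± SD of three independent experiments.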

PANC-1 [2] = test: Cytotoxicity against human PANC1 cells after 72 hrs under normoxic condition by MTT assay; format: functional, cell-based; conditions: PANC-1, 72 h; summary of the method: as §1
PANC-1 [3] = test: Selectivity index, ratio of IC50 against human PANC1 cells under normoxic condition to IC50 for human PANC1 cells under hypoxic condition; format: functional
Summary of the method: (§2)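 Hypoxic selectivity index is IC50 (normoxia)/IC50 (hypoxia). Both IC50s come from the 72 h MTT assay in the same cell line, run under normoxia (37 °C, 5% CO2) or a sealed 1% O2/5% CO2/94% N2 chamber, each the mean of three independent experiments.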

ASPC1 [4] = test: Cytotoxicity against human Aspc-1 cells after 72 hrs under normoxic condition by MTT assay; format: functional, cell-based; conditions: ASPC1, 72 h; summary of the method: as §1
ASPC1 [5] = test: Cytotoxicity against human Aspc-1 cells after 72 hrs under hypoxic condition by MTT assay; format: functional, cell-based; conditions: ASPC1, 72 h; summary of the method: as §1
ASPC1 [6] = test: Selectivity index, ratio of IC50 against human Aspc-1 cells under normoxic condition to IC50 for human Aspc-1 cells under hypoxic condition; format: functional; summary of the method: as §2
PaTu 8988t [7] = test: Cytotoxicity against human PA-TU-8988T cells after 72 hrs under normoxic condition by MTT assay; format: functional, cell-based; summary of the method: as §1
PaTu 8988t [8] = test: Cytotoxicity against human PA-TU-8988T cells after 72 hrs under hypoxic condition by MTT assay; format: functional, cell-based; summary of the method: as §1
PaTu 8988t [9] = test: Selectivity index, ratio of IC50 against human PA-TU-8988T cells under normoxic condition to IC50 for human PA-TU-8988T cells under hypoxic condition; format: functional; summary of the method: as §2
PANC-1 [10] = test: Inhibition of cancer stem cell population of human PANC1 cells assessed as CD24+/CD44+/ESA+ cell population level at 0.15 uM after 48 hrs by flow cytometric analysis (reference value: 1.7%); format: functional; set-up: scale not given: the % may be the effect or the level left
[11] = biological target: T1, Aldehyde dehydrogenase, mitochondrial (Homo sapiens) (UniProt P05091); test: Inhibition of ALDH in human PANC1 cells assessed as aldefluor positive cells at 0.2 uM after 72 hrs in presence of DEAB by aldefluor assay (reference value: 0.455%); format: cell-based; set-up: scale not given: the % may be the effect or the level left
T1 sequence (whole entry): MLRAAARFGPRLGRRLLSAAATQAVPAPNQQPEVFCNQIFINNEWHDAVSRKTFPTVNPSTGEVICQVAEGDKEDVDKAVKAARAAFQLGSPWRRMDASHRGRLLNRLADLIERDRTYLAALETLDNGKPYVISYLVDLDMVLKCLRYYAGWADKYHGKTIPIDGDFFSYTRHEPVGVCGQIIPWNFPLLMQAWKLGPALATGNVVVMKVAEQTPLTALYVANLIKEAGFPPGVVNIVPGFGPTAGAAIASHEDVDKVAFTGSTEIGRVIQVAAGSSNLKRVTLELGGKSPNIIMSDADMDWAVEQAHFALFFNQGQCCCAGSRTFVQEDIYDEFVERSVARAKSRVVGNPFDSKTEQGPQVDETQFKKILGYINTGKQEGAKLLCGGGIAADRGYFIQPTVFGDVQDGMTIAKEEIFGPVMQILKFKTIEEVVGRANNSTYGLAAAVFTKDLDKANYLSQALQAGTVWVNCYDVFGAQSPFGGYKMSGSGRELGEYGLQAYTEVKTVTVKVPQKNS
Summary of the method: (§3)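 PANC-1 cells were seeded at 5×10^4 cells/well and exposed after 6 h to compound (0.2 µM; ADR 0.5 µM) for 72 h. Living cells were suspended in assay buffer and incubated with Aldefluor substrate for 60 min at 37 °C. A parallel sample received substrate plus the ALDH inhibitor DEAB as negative control. Readout was percentage of ALDH+ cells, mean ± SEM, n = 3.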

[12] = biological target: T1, Aldehyde dehydrogenase, mitochondrial (Homo sapiens); test: Inhibition of ALDH in human PANC1 cells assessed as aldefluor positive cells at 0.2 uM after 72 hrs by aldefluor assay (reference value: 12.5%); format: cell-based; set-up: scale not given: the % may be the effect or the level left; summary of the method: as §3
PANC-1 [13] = test: Inhibition of tumorsphere formation in human PANC1 cells assessed as reduction in number of tumor spheres at 0.25 uM after 7 days; format: functional
Summary of the method: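 Tumorsphere formation: single-cell PANC-1 suspensions were plated in ultra-low-attachment wells at 2,000 cells/mL in Complete MammoCult medium, with compound at 0.25 µM. Tumorspheres were counted after 7 days. Three repeats, mean ± SEM.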

PANC-1 [14] = test: Antitumor activity against human PANC1 cells xenografted in BALB/c nude mouse assessed as reduction in tumor initiating cell frequency at 0.1 to 0.25 uM measured after 7 days; format: functional
Summary of the method: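 PANC-1 cells were treated in vitro with compound (ADR at 0.5 µM) for 48 h, collected, and injected subcutaneously at limiting cell doses into 5-week-old female BALB/c nude mice. Tumor formation rate was scored after 7 days. Tumor-initiating frequency was derived by limiting-dilution analysis with Poisson statistics against vehicle.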

SMILES | IC50 (PANC-1 [1]) | IC50 (PANC-1 [2]) | Ratio IC50 (PANC-1 [3]) | IC50 (ASPC1 [4]) | IC50 (ASPC1 [5]) | Ratio IC50 (ASPC1 [6]) | IC50 (PaTu 8988t [7]) | IC50 (PaTu 8988t [8]) | Ratio IC50 (PaTu 8988t [9]) | Activity (PANC-1 [10]) | Activity [11] | Activity [12] | fold change (FC) (PANC-1 [13]) | fold change (FC) (PANC-1 [14])
C=C1/C=C/C(=O)N(C)CC(=O)N[C@@H](C)C(=O)O[C@@H]([C@H](C)CCCCCCCCCCCCCC)[C@H](C)C(=O)N1 | 270 nM | 1100 nM | 4.04 | – | – | – | – | – | – | – | – | – | – | –
C=C1/C=C/C(=O)N(C)CC(=O)N[C@@H](Cc2ccccc2)C(=O)O[C@@H]([C@H](C)CCCCCCCCCCCCCC)[C@H](C)C(=O)N1 | 120 nM | 430 nM | 3.76 | 1400 nM | 600 nM | 2.4 | 1400 nM | 650 nM | 2.14 | 1.6% | – | – | – | –
CCCCCCCCCCCCCC[C@@H](C)[C@@H]1OC(=O)[C@H](CC(=O)NC2CC2)NC(=O)CN(C)C(=O)/C=C/C(CO[Si](c2ccccc2)(c2ccccc2)C(C)(C)C)NC(=O)[C@H]1C (some centres not stated) | > 10000 nM | > 10000 nM | – | – | – | – | – | – | – | – | – | – | – | –
C#CCOC(=O)C[C@@H]1NC(=O)CN(C)C(=O)/C=C/C(=C)NC(=O)[C@@H](C)[C@H]([C@H](C)CCCCCCCCCCCC(C)C)OC1=O | 66 nM | 150 nM | 2.21 | 260 nM | 120 nM | 2.23 | 300 nM | 110 nM | 2.8 | 1.9% | – | – | – | –
C=C1/C=C/C(=O)N(CCCCCC)CC(=O)N[C@@H]([C@H](O)C(=O)OC)C(=O)O[C@@H]([C@H](C)CCCCCCCCCCCC(C)C)[C@H](C)C(=O)N1 | 7000 nM | > 50000 nM | >7.11 | – | – | – | – | – | – | – | – | – | – | –
C=C1/C=C/C(=O)N(C)CC(=O)N[C@@H](CC(=O)OCC)C(=O)O[C@@H]([C@H](C)CCCCCCCCCCCC(C)C)[C@H](C)C(=O)N1 | 74 nM | 180 nM | 2.43 | 280 nM | 150 nM | 1.85 | 320 nM | 110 nM | 2.89 | – | – | – | – | –
C=C1/C=C/C(=O)N(C)CC(=O)N[C@@H](CC(=O)OC)C(=O)O[C@@H]([C@H](C)CCCCCCCCCCCCCC)[C@H](C)C(=O)N1 | 58 nM | 120 nM | 1.98 | 980 nM | 350 nM | 2.8 | 640 nM | 340 nM | 1.87 | 0.7% | – | – | – | –
C=C1/C=C/C(=O)N(C)CC(=O)N[C@@H]([C@H](O)C(=O)OC)C(=O)O[C@@H]([C@H](C)CCCCCCCCCCCC(C)C)[C@H](C)C(=O)N1 | 90 nM | 270 nM | 2.98 | 540 nM | 150 nM | 3.63 | 450 nM | 120 nM | 3.91 | 0.83% | – | – | – | –
COC(=O)C[C@@H]1NC(=O)CN(C)C(=O)/C=C/CNC(=O)[C@@H](C)[C@H]([C@H](C)CCCCCCCCCCCC(C)C)OC1=O | 28000 nM | 21000 nM | 0.76 | – | – | – | – | – | – | – | – | – | – | –
C=C1/C=C/C(=O)N(CC(F)(F)F)CC(=O)N[C@@H]([C@H](O)C(=O)OC)C(=O)O[C@@H]([C@H](C)CCCCCCCCCCCC(C)C)[C@H](C)C(=O)N1 | 1500 nM | 2500 nM | 1.72 | – | – | – | – | – | – | – | – | – | – | –
C=C1/C=C/C(=O)N(C)CC(=O)N[C@@H]([C@H](O)C(N)=O)C(=O)O[C@@H]([C@H](C)CCCCCCCCCCCC(C)C)[C@H](C)C(=O)N1 | 42 nM | 220 nM | 5.24 | 680 nM | 82 nM | 8.4 | 240 nM | 33 nM | 7.54 | 0.43% | 0.544% | 0.46% | 4 | 4.7
